Data as given in ChEMBL document CHEMBL1133863, “Dual neurokinin NK(1)/NK(2) antagonists: N-[(R,R)-(E)-1-arylmethyl-3-(2-oxo-azepan-3-yl)carbamoyl]allyl-N-methyl-3,5-bis(trifluoromethyl)benzamides and 3-[N'-3,5-bis(trifluoromethyl)benzoyl-N-arylmethyl-N'-methylhydrazino]-N-[(R)-2-oxo-azepan-3-yl]propionamides” (Bioorg Med Chem Lett, 2001).

Biological target: T1, Substance-K receptor (Homo sapiens, UniProt P21452)
T1 sequence (P21452 whole entry): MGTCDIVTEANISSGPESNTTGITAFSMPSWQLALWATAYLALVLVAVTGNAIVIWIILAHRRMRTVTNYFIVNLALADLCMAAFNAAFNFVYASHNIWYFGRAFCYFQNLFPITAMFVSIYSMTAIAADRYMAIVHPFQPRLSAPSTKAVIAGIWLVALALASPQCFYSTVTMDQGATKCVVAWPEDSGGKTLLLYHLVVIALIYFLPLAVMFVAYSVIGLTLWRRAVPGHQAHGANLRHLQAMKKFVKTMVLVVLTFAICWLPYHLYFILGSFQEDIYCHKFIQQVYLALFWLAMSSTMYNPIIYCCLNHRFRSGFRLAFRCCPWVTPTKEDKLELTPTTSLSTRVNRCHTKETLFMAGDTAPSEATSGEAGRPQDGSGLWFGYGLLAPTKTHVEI
Test: In vitro binding affinity for Tachykinin receptor 2 of human-CHO cells using 125 I-NKA radioligand
Type: cell-based
How it was run: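 Whole CHO cells stably expressing recombinant human NK2 receptor (3×10^5 per well) incubated 20 min at room temperature with 0.05 nM [125I]-NKA (2200 Ci/mmol) and a range of test concentrations in 20 mM HEPES pH 7.4 with 2 mM MnSO4 and 6 mM MgCl2. Nonspecific binding defined with 50 nM NKA. Rapid filtration, four ice-cold Tricine washes, scintillation counting; triplicate samples.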

SMILES	IC50
CN(C(=O)c1cc(C(F)(F)F)cc(C(F)(F)F)c1)N(CCC(=O)N[C@@H]1CCCCNC1=O)Cc1ccc2ccccc2c1	55 nM
CN(C(=O)c1cc(C(F)(F)F)cc(C(F)(F)F)c1)[C@@H](/C=C/C(=O)NC1CCCCCC1)Cc1ccc(Cl)cc1	203 nM
CN(C(=O)c1cc(C(F)(F)F)cc(C(F)(F)F)c1)N(CCC(=O)N[C@@H]1CCCCNC1=O)Cc1cc(Br)c(Br)s1	19.5 nM
CN(C(=O)c1cc(C(F)(F)F)cc(C(F)(F)F)c1)[C@@H](/C=C/C(=O)NC1(C(N)=O)CCCCC1)Cc1ccc(Cl)cc1	66 nM
CN(C(=O)c1cc(C(F)(F)F)cc(C(F)(F)F)c1)[C@@H](/C=C/C(=O)N[C@@H]1CCCCNC1=O)Cc1cn(C)c2ccccc12	24 nM
CN(C(=O)c1cc(C(F)(F)F)cc(C(F)(F)F)c1)[C@@H](/C=C/C(=O)N[C@@H]1CCCCNC1=O)Cc1ccc(Cl)c(Cl)c1 [DNK333]	5.5 nM

Continued by falling IC50, values first:

IC50	SMILES
60 nM	CN(C(=O)c1cc(C(F)(F)F)cc(C(F)(F)F)c1)[C@@H](/C=C/C(=O)N[C@@H]1CCCCNC1=O)Cc1ccc2ccccc2c1
26 nM	CN(C(=O)c1cc(C(F)(F)F)cc(C(F)(F)F)c1)[C@@H](/C=C/C(=O)N[C@@H]1CCCCNC1=O)Cc1cc(Br)c(Br)s1
17 nM	CN(C(=O)c1cc(C(F)(F)F)cc(C(F)(F)F)c1)[C@@H](/C=C/C(=O)N[C@@H]1CCCCNC1=O)Cc1cc(Cl)c(Cl)s1
5.5 nM	CN(C(=O)c1cc(C(F)(F)F)cc(C(F)(F)F)c1)N(CCC(=O)N[C@@H]1CCCCNC1=O)Cc1ccc(Cl)c(Cl)c1
